Experimental findings from ChEMBL document CHEMBL4177549, “Malonylginsenosides with Potential Antidiabetic Activities from the Flower Buds of Panax ginseng” (J Nat Prod, 2017) are described below.

Each structure is given as a SMILES string. Activity calls are given as the source filed them. No cut-off for these calls is given here.

In assay [1] the target is AMPK alpha2/beta1/gamma1 (Homo sapiens, UniProt P54619+P54646+Q9Y478). The assay can be described thus: Activation of recombinant AMPKalpha2beta1gamma1 (unknown origin) expressed in Escherichia coli BL21 in presence of CaMKKbeta (unknown origin) incubated for 45 mins in presence of substrate-1 peptide and ATP by HTRF assay.
Sequence of AMPK alpha2/beta1/gamma1 (P54646 whole entry): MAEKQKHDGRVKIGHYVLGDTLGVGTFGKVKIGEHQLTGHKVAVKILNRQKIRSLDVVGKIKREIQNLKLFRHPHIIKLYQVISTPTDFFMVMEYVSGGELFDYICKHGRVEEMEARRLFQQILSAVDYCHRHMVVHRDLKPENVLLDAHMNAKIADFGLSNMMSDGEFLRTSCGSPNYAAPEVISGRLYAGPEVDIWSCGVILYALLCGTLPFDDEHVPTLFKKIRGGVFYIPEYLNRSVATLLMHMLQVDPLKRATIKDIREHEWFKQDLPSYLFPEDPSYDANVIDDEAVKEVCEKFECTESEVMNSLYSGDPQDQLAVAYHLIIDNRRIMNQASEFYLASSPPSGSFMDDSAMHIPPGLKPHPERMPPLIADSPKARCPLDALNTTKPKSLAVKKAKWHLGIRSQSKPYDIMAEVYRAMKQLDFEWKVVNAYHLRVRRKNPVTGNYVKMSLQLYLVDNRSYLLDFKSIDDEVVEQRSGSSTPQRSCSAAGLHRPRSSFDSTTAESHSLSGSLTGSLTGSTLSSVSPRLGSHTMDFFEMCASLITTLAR
Sequence of AMPK alpha2/beta1/gamma1 (P54619 whole entry): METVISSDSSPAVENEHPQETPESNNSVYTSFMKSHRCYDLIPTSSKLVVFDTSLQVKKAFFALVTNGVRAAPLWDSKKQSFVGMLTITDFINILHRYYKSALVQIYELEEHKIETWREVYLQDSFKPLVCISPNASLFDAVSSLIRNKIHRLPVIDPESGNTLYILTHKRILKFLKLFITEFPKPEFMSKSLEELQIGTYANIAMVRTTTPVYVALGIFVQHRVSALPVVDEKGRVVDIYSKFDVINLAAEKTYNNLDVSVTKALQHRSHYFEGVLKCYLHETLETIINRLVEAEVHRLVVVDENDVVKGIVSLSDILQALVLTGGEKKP
Sequence of AMPK alpha2/beta1/gamma1 (Q9Y478 whole entry): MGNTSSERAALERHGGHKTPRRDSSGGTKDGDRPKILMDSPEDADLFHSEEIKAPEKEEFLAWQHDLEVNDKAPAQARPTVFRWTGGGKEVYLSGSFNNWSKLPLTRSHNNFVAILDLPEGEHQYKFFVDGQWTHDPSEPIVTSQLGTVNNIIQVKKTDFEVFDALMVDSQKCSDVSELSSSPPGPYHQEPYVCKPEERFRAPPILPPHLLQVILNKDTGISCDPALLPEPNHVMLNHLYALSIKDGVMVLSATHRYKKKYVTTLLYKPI
The target of assay [2] is T1, AMPK alpha2/beta1/gamma1 (Homo sapiens) (UniProt P54646+P54619+Q9Y478). The assay can be described thus: Activation of recombinant AMPKalpha2beta1gamma1 (unknown origin) expressed in Escherichia coli BL21 in presence of CaMKKbeta (unknown origin) incubated for 45 mins in presence of substrate-1 peptide and ATP by HTRF assay relative to untreated control.
T1 sequence (P54619 whole entry partner): as the sequence (P54619 whole entry) above
T1 sequence (P54646 whole entry): as the sequence (P54646 whole entry) above
T1 sequence (Q9Y478 2-270 partner limits assumed): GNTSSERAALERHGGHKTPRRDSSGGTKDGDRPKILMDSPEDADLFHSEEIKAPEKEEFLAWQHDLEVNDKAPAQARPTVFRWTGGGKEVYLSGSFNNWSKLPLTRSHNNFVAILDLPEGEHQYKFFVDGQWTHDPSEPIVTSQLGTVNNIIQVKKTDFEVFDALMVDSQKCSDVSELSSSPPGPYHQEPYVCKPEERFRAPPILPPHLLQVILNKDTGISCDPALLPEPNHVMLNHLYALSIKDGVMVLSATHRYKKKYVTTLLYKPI
In assay [3] the test system is L6. Kind of assay: Induction of glucose consumption in differentiated rat L6 cells at 20 uM incubated for 12 hrs in presence of 0.5% bovine serum albumin and low-glucose by glucose oxidase method. Format: functional, cell-based. An outline of the steps:
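L6 myoblasts were grown in high-glucose DMEM with 10% FBS and then differentiated into myotubes in 2% FBS for 4−6 days. The myotubes were treated for 12 h in low-glucose (1000 mg/L) DMEM with 0.5% BSA. Medium glucose was measured by glucose oxidase. Consumption was calculated as the glucose in cell-free blank wells minus the glucose in wells with cells.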

For assay [4], the target named is T1, AMPK alpha2/beta1/gamma1 (Homo sapiens). The assay can be described thus: Activation of recombinant AMPKalpha2beta1gamma1 (unknown origin) expressed in Escherichia coli BL21 in presence of CaMKKbeta (unknown origin) at 10 uM incubated for 45 mins in presence of substrate-1 peptide and ATP by HTRF assay relative to untreated control.
Assay [5] concerns L6. Kind of assay: Induction of glucose consumption in differentiated rat L6 cells at 10 uM incubated for 12 hrs in presence of 0.5% bovine serum albumin and low-glucose by glucose oxidase method. It counts as functional, cell-based. An outline of the steps:
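L6 myoblasts grown in high-glucose (4500 mg/L) DMEM with 10% FBS, then differentiated to myotubes in high-glucose DMEM with 2% FBS for 4−6 days. Compound added in 0.5% BSA low-glucose (1000 mg/L) DMEM for 12 h. Medium glucose read by glucose oxidase method. Consumption calculated as cell-free blank wells minus wells with cells.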

As to `CC(C)=CCC[C@](C)(O[C@@H]1O[C@H](CO)[C@@H](O)[C@H](O)[C@H]1O)[C@H]1CC[C@]2(C)[C@@H]1[C@H](O)C[C@@H]1[C@@]3(C)CC[C@H](O[C@@H]4O[C@H](CO)[C@@H](O)[C@H](O)[C@H]4O[C@@H]4O[C@H](COC(=O)CC(=O)O)[C@@H](O)[C@H](O)[C@H]4O)C(C)(C)[C@@H]3CC[C@]12C`, in assay [1], the EC50 was in the range of 16.8 to 2800 nM. In addition, the fold change (FC) in assay [2] is 1.7 to 4.7.

For `CC(C)=CCC[C@](C)(O[C@@H]1O[C@H](CO[C@@H]2OC[C@H](O)[C@H](O)[C@H]2O)[C@@H](O)[C@H](O)[C@H]1O)[C@H]1CC[C@]2(C)[C@@H]1[C@H](O)C[C@@H]1[C@@]3(C)CC[C@H](O[C@@H]4O[C@H](CO)[C@@H](O)[C@H](O)[C@H]4O[C@@H]4O[C@H](CO)[C@@H](OC(=O)CC(=O)O)[C@H](O)[C@H]4O)C(C)(C)[C@@H]3CC[C@]12C`, the EC50 in assay [1] was in the range of 16.8 to 2800 nM. Further, in assay [2], the fold change (FC) was in the range of 1.7 to 4.7. The matching figures for `CC(C)=CCC[C@](C)(O[C@@H]1O[C@H](CO[C@@H]2O[C@H](CO)[C@@H](O)[C@H](O)[C@H]2O)[C@@H](O)[C@H](O)[C@H]1O)[C@H]1CC[C@]2(C)[C@@H]1[C@H](O)C[C@@H]1[C@@]3(C)CC[C@H](O[C@@H]4O[C@H](CO)[C@@H](O)[C@H](O)[C@H]4O[C@@H]4O[C@H](COC(=O)CC(=O)O)[C@@H](O)[C@H](O)[C@H]4O)C(C)(C)[C@@H]3CC[C@]12C`: 16.8 to 2800 nM and 1.7 to 4.7.

Take `CC(C)=CCC[C@](C)(O[C@@H]1O[C@H](CO)[C@@H](O)[C@H](O)[C@H]1O)[C@H]1CC[C@]2(C)[C@@H]1[C@H](O)C[C@@H]1[C@@]3(C)CC[C@H](O)C(C)(C)[C@@H]3[C@@H](O[C@@H]3O[C@H](COC(=O)CC(=O)O)[C@@H](O)[C@H](O)[C@H]3O[C@@H]3O[C@@H](C)[C@H](O)[C@@H](O)[C@H]3O)C[C@]12C`: the result in assay [3] was Active. Still for that read-out and setting: then `CC(C)=CCC[C@](C)(O[C@@H]1O[C@H](CO[C@@H]2OC[C@H](O)[C@H](O)[C@H]2O)[C@@H](O)[C@H](O)[C@H]1O)[C@H]1CC[C@]2(C)[C@@H]1[C@H](O)C[C@@H]1[C@@]3(C)CC[C@H](O[C@@H]4O[C@H](CO)[C@@H](O)[C@H](O)[C@H]4O[C@@H]4O[C@H](COC(=O)CC(=O)O)[C@@H](O)[C@H](O)[C@H]4O)C(C)(C)[C@@H]3CC[C@]12C`, with “Active”. Take `CC(C)=CCC[C@](C)(O[C@@H]1O[C@H](CO[C@@H]2O[C@@H](CO)[C@H](O)[C@H]2O)[C@@H](O)[C@H](O)[C@H]1O)[C@H]1CC[C@]2(C)[C@@H]1[C@H](O)C[C@@H]1[C@@]3(C)CC[C@H](O[C@@H]4O[C@H](CO)[C@@H](O)[C@H](O)[C@H]4O[C@@H]4O[C@H](COC(=O)CC(=O)O)[C@@H](O)[C@H](O)[C@H]4O)C(C)(C)[C@@H]3CC[C@]12C`: in assay [1], the EC50 fell in the range of 16.8 to 2800 nM. For the same compound, in assay [2], the fold change (FC) fell in the range of 1.7 to 4.7. Take `CC(C)=CCC[C@](C)(O[C@@H]1O[C@H](CO[C@@H]2O[C@H](CO)[C@@H](O)[C@H](O)[C@H]2O)[C@@H](O)[C@H](O)[C@H]1O)[C@H]1CC[C@]2(C)[C@@H]1[C@H](O)C[C@@H]1[C@@]3(C)CC[C@H](O[C@@H]4O[C@H](CO)[C@@H](O)[C@H](O)[C@H]4O[C@@H]4O[C@H](CO)[C@@H](O)[C@H](O)[C@H]4O)C(C)(C)[C@@H]3CC[C@]12C` [GINSENOSIDE RB1]: in assay [1], the EC50 fell in the range of 16.8 to 2800 nM. As to `COc1ccc2cc3[n+](cc2c1OC)CCc1cc2c(cc1-3)OCO2`, the result in assay [4] was Active. Consider `CC(C)=CCC[C@](C)(O[C@@H]1O[C@H](CO)[C@@H](O)[C@H](O)[C@H]1O)[C@H]1CC[C@]2(C)[C@@H]1[C@H](O)C[C@@H]1[C@@]3(C)CC[C@H](O[C@@H]4O[C@H](CO)[C@@H](O)[C@H](O)[C@H]4O[C@@H]4O[C@H](CO)[C@@H](O)[C@H](O)[C@H]4O)C(C)(C)[C@@H]3CC[C@]12C` [GINSENOSIDE RD], for which, in assay [1], the EC50 was 16.8 to 2800 nM. `CC(C)=CCC[C@](C)(O[C@@H]1O[C@H](CO[C@@H]2OC[C@H](O)[C@H](O)[C@H]2O)[C@@H](O)[C@H](O)[C@H]1O)[C@H]1CC[C@]2(C)[C@@H]1[C@H](O)C[C@@H]1[C@@]3(C)CC[C@H](O[C@@H]4O[C@H](CO)[C@@H](O)[C@H](O)[C@H]4O[C@@H]4O[C@H](CO)[C@@H](O)[C@H](O)[C@H]4O)C(C)(C)[C@@H]3CC[C@]12C` [GINSENOSIDE RB2]: the result in assay [5] and in assay [3] was Active. For the same compound, in assay [1], the EC50 amounted to 16.8 nM. In assay [2], the fold change (FC) amounted to 4.7. With `CC(C)=CCC[C@](C)(O[C@@H]1O[C@H](CO)[C@@H](O)[C@H](O)[C@H]1O)[C@H]1CC[C@]2(C)[C@@H]1[C@H](O)C[C@@H]1[C@@]3(C)CC[C@H](O[C@@H]4O[C@H](CO)[C@@H](O)[C@H](O)[C@H]4O[C@@H]4O[C@H](CO)[C@@H](OC(=O)CC(=O)O)[C@H](O)[C@H]4O)C(C)(C)[C@@H]3CC[C@]12C`, in assay [1], the EC50 lay within 16.8 to 2800 nM. Moreover, the fold change (FC) in assay [2] fell in the range of 1.7 to 4.7.

Take `CC(C)=CCC[C@](C)(O[C@@H]1O[C@H](CO[C@@H]2O[C@H](CO)[C@@H](OC(=O)CC(=O)O)[C@H](O)[C@H]2O)[C@@H](O)[C@H](O)[C@H]1O)[C@H]1CC[C@]2(C)[C@@H]1[C@H](O)C[C@@H]1[C@@]3(C)CC[C@H](O[C@@H]4O[C@H](CO)[C@@H](O)[C@H](O)[C@H]4O[C@@H]4O[C@H](CO)[C@@H](O)[C@H](O)[C@H]4O)C(C)(C)[C@@H]3CC[C@]12C`: the EC50 in assay [1] lay in the range of 16.8 to 2800 nM. In addition, the fold change (FC) in assay [2] lay in the range of 1.7 to 4.7.
